Source: PubChem
ALR H2O2 inh = inhibitors of human sulfhydryl oxidase ALR | P55789 | purified ALR, DTT oxidation, H2O2 HRP-luminol luminescence | inhibition, % (test concentration not listed) | 3.8% of 290,000 active;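 active means mean replicate inhibition above about 79%, with every replicate also reaching it, limit read from the data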
DSG3 Ab inh = human desmoglein-3 autoantibody binding inhibition; binding (percent of control), % at 10 µM; P32926; 0.48% of 310,000 active; DSG3-coupled beads, scFv-anti-DSG3-GFP binding, flow cytometry; active compounds read low;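 active means binding more than 3 SD below its plate's average and above zero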;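 further: hits lower antibody fragment binding to DSG3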
Arrestin-AP2 inh = inhibitors of human beta-arrestin and AP2 interaction. FITC-arrestin peptide / GST-AP2 beads, flow cytometry; AP2 beta2 appendage carries R879A mutation. inhibition, % at 10 µM. 0.31% of 340,000 active. AID 504490;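 active means inhibition above a set limit, near 3 SD of compounds lacking own fluorescence, cut at about 54% in these data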;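 further: plate controls were DMSO wells for no effect and 5 µM unlabelled arrestin peptide for full effect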
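Measured by: flow cytometry, FL1 (488/535 nm); Material: AP2 appendage R879A on GSH beads; Evaluation: percent response; Timing: pre-incubation 12 min, peptide binding 1 h, room temperature; Also added: 50 nM FITC-arrestin peptide; Medium: PBS with 0.05% Tween 20 and 0.1% BSA.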
PolyA inhibitor = blocks polyadenylation in yeast reporter cells; S. cerevisiae SKY197-pL101 polyadenylation reporter, beta-gal luminescence; efflux-impaired pdr1/pdr3 knockout yeast; score 100 = 6 SD above DMSO; 0.02% of 300,000 active; activity score, % at 12 µM; AID 1875;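 active means lowest replicate activity score at least 50, where 100 means six control SD above control mean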;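 further: yeast exposed to compound for 9 h at 30 °C; higher score means more reporter readthrough which indicates perturbed polyadenylation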
NLRP3 yeast inh = blocks the NALP3 inflammasome reconstituted in yeast; Yeast reconstituted NLRP3/ASC/caspase-1, beta-gal luminescence, 24 h; inhibition, % at 10 µM; 0.39% of 330,000 active;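 active means inhibition of 50% or more; inactive means inhibition below 50%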;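 further: plate controls were induced DMSO wells for no effect and uninduced yeast grown without galactose for full effect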
NALP1 yeast inh = inhibitors of NALP1 inflammasome in yeast. S. cerevisiae NALP1/ASC/caspase-1 growth, X-gal OD620, 72 h. 0.61% of 280,000 active. inhibition, % at 10 µM; in the data active means inhibition mostly above about 24%, no sharp cut-off; inactive means mostly below about 32%
Arr-AP2 CP1 = inhibitors of human beta-arrestin and AP2 interaction. GST-AP2 beads, FITC arrestin peptide binding, flow cytometry; GST-fused beta2-adaptin appendage, R879A mutant. inhibition, % at 10 µM. 2% of 1,300 active. shares compounds with Arrestin-AP2 inh;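 active means inhibition above a set limit, roughly 3 SD of non-fluorescent compound noise, cut at about 38% in these data; inactive means inhibition at or below that limit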;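 further: loss of bead fluorescence from 50 nM FITC arrestin peptide bound to appendage; 0% = negative control wells and 100% = excess unlabelled arrestin peptide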
Target sequence (P63010 whole entry, looked up, the tested form may be a part, one chain of several): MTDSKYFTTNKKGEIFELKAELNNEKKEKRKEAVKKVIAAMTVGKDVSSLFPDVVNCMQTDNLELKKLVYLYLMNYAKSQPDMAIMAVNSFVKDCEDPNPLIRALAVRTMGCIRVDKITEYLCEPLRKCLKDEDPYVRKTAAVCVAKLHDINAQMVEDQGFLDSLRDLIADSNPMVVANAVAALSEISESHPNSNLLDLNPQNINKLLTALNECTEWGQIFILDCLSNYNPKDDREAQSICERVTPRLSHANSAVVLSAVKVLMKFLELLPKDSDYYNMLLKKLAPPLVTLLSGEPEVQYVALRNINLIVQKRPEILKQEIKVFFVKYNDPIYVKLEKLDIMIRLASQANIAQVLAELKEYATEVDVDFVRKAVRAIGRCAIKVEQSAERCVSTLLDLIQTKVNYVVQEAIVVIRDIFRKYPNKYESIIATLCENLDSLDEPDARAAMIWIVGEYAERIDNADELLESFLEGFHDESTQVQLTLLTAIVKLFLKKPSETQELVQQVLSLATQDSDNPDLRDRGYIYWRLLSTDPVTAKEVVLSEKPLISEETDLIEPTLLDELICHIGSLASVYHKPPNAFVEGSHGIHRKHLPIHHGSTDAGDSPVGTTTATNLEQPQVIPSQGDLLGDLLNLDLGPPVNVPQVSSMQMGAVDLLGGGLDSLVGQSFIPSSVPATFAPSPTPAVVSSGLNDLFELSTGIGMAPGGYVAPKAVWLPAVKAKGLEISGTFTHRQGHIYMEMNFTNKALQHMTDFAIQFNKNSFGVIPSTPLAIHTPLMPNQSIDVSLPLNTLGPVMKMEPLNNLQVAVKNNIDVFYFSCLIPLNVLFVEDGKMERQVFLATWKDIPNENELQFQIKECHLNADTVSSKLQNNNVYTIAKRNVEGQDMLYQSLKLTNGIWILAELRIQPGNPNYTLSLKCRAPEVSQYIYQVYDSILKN
GST GSH counter = disrupts GST binding to glutathione beads, arrestin-AP2 artifact; shares compounds with Arrestin-AP2 inh; inhibition, % at 10 µM; GST-fluorescein binding to GSH beads, fluorescence, counter-screen; 2% of 1,300 active;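 active means inhibition above 50%, about 3 SD of the inhibition seen with non-fluorescent compounds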;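 further: fluorescein maleimide labelled GST captured on 4 micron glutathione beads; higher means more loss of bead fluorescence from quenching or blocked binding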
* marks the source's active call; other numbers are inactive results. Only some compounds are listed: those with a hit (about 4.6% of all), similar ones and a draw of the others.

How did COc1ccc(N2CCN(CC(O)COc3cc(C)cc(C)c3)CC2)cc1 (stereo unspecified) do in these assays?
ALR H2O2 inh: 69; DSG3 Ab inh: 100; Arrestin-AP2 inh: -9; PolyA inhibitor: 16; NLRP3 yeast inh: 25; NALP1 yeast inh: 16

How did Cc1ccccc1C(=O)NCC(=O)OCCOc1ccc(C(C)C)c(C)c1 do in these assays?
ALR H2O2 inh: 4; DSG3 Ab inh: 107; Arrestin-AP2 inh: 3; PolyA inhibitor: -1; NLRP3 yeast inh: 20

How did O=S(=O)(c1ccc(N2CCN(c3ccc(F)cc3)CC2)cc1)N1CCCC1 do in these assays?
ALR H2O2 inh: -11; DSG3 Ab inh: 91; Arrestin-AP2 inh: 8; PolyA inhibitor: 5; NLRP3 yeast inh: 5; NALP1 yeast inh: 12

Results for O=C(Nc1cccs1)Nc1c(F)c(F)cc(F)c1F ?
ALR H2O2 inh: -3; DSG3 Ab inh: 129; Arrestin-AP2 inh: 4; PolyA inhibitor: -10; NLRP3 yeast inh: 5; NALP1 yeast inh: 21

What do the screens show for `CCOC(=O)C1CCN(c2cc3c(cc2NC(=O)c2cc(OC)ccc2Br)n(C)c(=O)n3C)CC1`?
Arrestin-AP2 inh: -2; PolyA inhibitor: -14; NLRP3 yeast inh: 9; NALP1 yeast inh: -1; Arr-AP2 CP1: -4; GST GSH counter: -7

What do the screens show for `CC1CN(S(=O)(=O)c2ccc(CN3C(=O)c4cccnc4C3=O)cc2)c2ccccc2O1` (stereo unspecified)?
ALR H2O2 inh: -4; Arrestin-AP2 inh: 59*; PolyA inhibitor: -19; NLRP3 yeast inh: 3; NALP1 yeast inh: -8; Arr-AP2 CP1: -3; GST GSH counter: -5

How did COc1cc(C)ccc1OCC(=O)Nc1ccc2c(c1)OCO2 do in these assays?
ALR H2O2 inh: -7; DSG3 Ab inh: 107; Arrestin-AP2 inh: -6; NLRP3 yeast inh: 38; Arr-AP2 CP1: 3; GST GSH counter: -5

What do the screens show for `Cc1nc2cc(NC(=O)c3ccco3)ccc2n1C`?
ALR H2O2 inh: 0; DSG3 Ab inh: 106; Arrestin-AP2 inh: -2; PolyA inhibitor: -12; NLRP3 yeast inh: 11; NALP1 yeast inh: -3

How did COc1cc(C)c(S(=O)(=O)N2CCOCC2)cc1C(C)C do in these assays?
ALR H2O2 inh: 2; DSG3 Ab inh: 103; Arrestin-AP2 inh: 9; PolyA inhibitor: -18; NLRP3 yeast inh: 18; NALP1 yeast inh: 7

What do the screens show for `CCC(CC)c1nnc(NC(=O)c2cc(-c3ccccc3)nc3ccccc23)s1`?
ALR H2O2 inh: -4; DSG3 Ab inh: 110; Arrestin-AP2 inh: 2; PolyA inhibitor: 12; NLRP3 yeast inh: -2; NALP1 yeast inh: 25

What do the screens show for `O=C1CC(C(=O)O)C(c2ccccc2)c2ccccc21` (stereo unspecified)?
DSG3 Ab inh: 91; Arrestin-AP2 inh: 55*; Arr-AP2 CP1: 4; GST GSH counter: 11

Results for O=C1CC(c2ccc(O)cc2)Oc2cc(O)ccc21 (stereo unspecified) ?
ALR H2O2 inh: 67; DSG3 Ab inh: 103; Arrestin-AP2 inh: 11; PolyA inhibitor: 14; NLRP3 yeast inh: 2

How did Cc1cccc(NC(=O)CCN2CCCC(C)C2)c1 (stereo unspecified) do in these assays?
ALR H2O2 inh: -18; DSG3 Ab inh: 104; Arrestin-AP2 inh: 3; PolyA inhibitor: 7; NLRP3 yeast inh: 15; NALP1 yeast inh: 8

Results for COc1ccc(C2CCCCC2SCC(=O)O)cc1OC (stereo unspecified) ?
DSG3 Ab inh: 94

How did O=C(CCCCC(=O)NN=Cc1ccc2c(c1)CCC2)NN=Cc1ccc2c(c1)CCC2 do in these assays?
DSG3 Ab inh: 99

How did CCCC(=O)Nc1ccc(OCC(=O)OC)cc1 do in these assays?
ALR H2O2 inh: -9; DSG3 Ab inh: 103; Arrestin-AP2 inh: 10; PolyA inhibitor: 6; NLRP3 yeast inh: 4; NALP1 yeast inh: 10

Results for COc1cc(C(=O)O[C@H]2CC(C)=CC[C@@]3(C)CC[C@@](O)(C(C)C)[C@H]23)ccc1O ?
ALR H2O2 inh: 6; DSG3 Ab inh: 97; Arrestin-AP2 inh: 6; PolyA inhibitor: -6; NLRP3 yeast inh: 2; NALP1 yeast inh: -11

How did Cc1nc2ccc(F)cc2cc1C(=O)NCC1CCCO1 (stereo unspecified) do in these assays?
DSG3 Ab inh: 102; Arrestin-AP2 inh: 105*; PolyA inhibitor: -5; NALP1 yeast inh: 33; Arr-AP2 CP1: 11; GST GSH counter: 0

Results for CCOC(=O)C(=Nc1ccc(Cl)cc1)NO ?
ALR H2O2 inh: -5; DSG3 Ab inh: 102; Arrestin-AP2 inh: -24; PolyA inhibitor: 2; NLRP3 yeast inh: 9; NALP1 yeast inh: 15

How did Cc1cnc(NC(=O)Nc2ccccc2)c(C)n1 do in these assays?
ALR H2O2 inh: 18; DSG3 Ab inh: 111; Arrestin-AP2 inh: -3; PolyA inhibitor: 26; NLRP3 yeast inh: 4; NALP1 yeast inh: 10; Arr-AP2 CP1: -14; GST GSH counter: -2

Results for C=C(C)Cn1c(=O)c2c(nc3n2CCCN3CCc2ccccc2)n(C)c1=O ?
ALR H2O2 inh: 7; DSG3 Ab inh: 101; Arrestin-AP2 inh: -12; PolyA inhibitor: -18; NLRP3 yeast inh: 20; NALP1 yeast inh: -3

What do the screens show for `CC(=O)Nc1ccc(S(=O)(=O)Nc2cc(C)cn(Cc3ccccc3)c2=O)cc1`?
ALR H2O2 inh: 5; Arrestin-AP2 inh: 13; PolyA inhibitor: 22; NLRP3 yeast inh: 16; NALP1 yeast inh: 5

What do the screens show for `COc1ccc(N2CCN(CC(=O)Nc3cc(C)cc(C)c3)CC2)cc1`?
DSG3 Ab inh: 102; Arrestin-AP2 inh: 33; PolyA inhibitor: 3; NLRP3 yeast inh: 12; NALP1 yeast inh: 7

What do the screens show for `COc1cc2c(cc1NC(=O)CSc1nccn1C)oc1ccccc12`?
ALR H2O2 inh: 49; DSG3 Ab inh: 98; Arrestin-AP2 inh: -5; PolyA inhibitor: -6; NLRP3 yeast inh: 11; NALP1 yeast inh: 38

How did CCSC1=N/C(=C\c2ccc(C(=O)O)cc2)C(=O)S1 do in these assays?
ALR H2O2 inh: 71; DSG3 Ab inh: 95; Arrestin-AP2 inh: -6; PolyA inhibitor: 1; NLRP3 yeast inh: -6; NALP1 yeast inh: 16
